# High-throughput results as filed in PubChem.
# This is a sample that favours compounds with a hit; in the whole collection about 3.9% have one here.
# TAAR1 ag: agonists of human TAAR1. CHO RD-HGA16 TAAR1, Fluo-8 calcium fluorescence; vehicle wells 0%, saturating PEA agonist 100%. activation, % at 3 µM. Q96RJ0. 360,000 compounds, 0.99% hits;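 active = activation above the mean activation of all test compounds in the run plus 3 SD, cut at about 38% in these data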
#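 System: CHO-derived RD-HGA16 cells with stable Gα16 and human TAAR1 / Times: 17-24 h plating, Fluo-8 75 min 37 °C, 30 min RT / Technique: calcium-sensitive Fluo-8 signal, excitation 470-495, emission 515-575 nm / Measure: % activation relative to PEA EC100 response / Benchmarks: DMSO and PEA EC100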
# TAAR1 antag: human TAAR1 antagonism; CHO RD-HGA16 TAAR1, Fluo-8 calcium fluorescence, antagonist; Q96RJ0; 360,000 compounds, 1.5% hits; inhibition, % at 3 µM;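 active = inhibition above a per-plate cutoff, the mean inhibition of test compounds on that plate plus 3 SD, cut at about 49% in these data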
#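 Test system – hTAAR1-expressing CHO RD-HGA16 cells, Gα16-coupled · Also added – β-PEA at EC80 concentration, post-compound challenge · Compound – 3 µM, single point · Incubation – dye loading 75 min at 37 °C, then 30 min room temperature · Measured by – Fluo-8 intracellular calcium dye fluorescence, real-time kinetic reads · Benchmarks – vehicle and agonist controls · Replicates – singlicate, one well per test compound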
# M1 antag: antagonists of human M1 muscarinic receptor. P11229. CHO-K1 hM1, Fluo-8 calcium fluorescence, ACh EC80 antagonist. inhibition, % at 3 µM. 360,000 compounds, 1.3% hits;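 active = percent inhibition above its own plate's cutoff, namely the mean of that plate's compound wells plus 3 SD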;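 note: peak over basal fluorescence ratio during 140 s after agonist addition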
# Target sequence (P11229 whole entry, looked up): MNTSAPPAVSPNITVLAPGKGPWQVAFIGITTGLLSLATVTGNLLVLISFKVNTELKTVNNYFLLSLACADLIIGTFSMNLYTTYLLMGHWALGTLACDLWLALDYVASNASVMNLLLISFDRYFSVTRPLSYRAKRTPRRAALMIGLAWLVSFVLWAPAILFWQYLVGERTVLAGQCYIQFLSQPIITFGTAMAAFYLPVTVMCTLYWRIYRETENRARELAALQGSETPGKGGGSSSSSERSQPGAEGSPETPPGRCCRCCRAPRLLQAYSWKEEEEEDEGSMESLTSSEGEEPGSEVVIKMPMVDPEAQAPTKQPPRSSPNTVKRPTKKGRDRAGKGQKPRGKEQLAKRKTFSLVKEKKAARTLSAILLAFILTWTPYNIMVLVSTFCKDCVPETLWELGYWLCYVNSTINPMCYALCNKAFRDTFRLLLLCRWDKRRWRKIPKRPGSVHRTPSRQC
# M1 ag: human M1 muscarinic receptor agonism. activation, % at 3 µM. 360,000 compounds, 0.33% hits. CHO-K1 hM1, Fluo-8 calcium fluorescence, agonist mode; 0% DMSO, 100% acetylcholine EC100. P11229. AID 588814;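 active = activation above the run's mean compound activation plus 3 SD, cut at about 16% in these data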;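 note: peak over basal fluorescence ratio within a 140 s kinetic read after compound addition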
# M1 PAM: human CHRM1 positive allosteric modulation; P11229; CHO-K1 hM1, Fluo-8 calcium fluorescence, ACh EC20; 0% = ACh EC20, 100% = maximal ACh; activation, % at 3 µM; 360,000 compounds, 0.088% hits; AID 588819; in the data active = activation above about 19%, passing the limit was not always enough
# m5-HT2A agonist: mouse HTR2A agonism via beta-arrestin recruitment; P35363; CHO-K1 mHTR2A beta-arrestin complementation, luminescence; percent of 30 µM serotonin response; activation, % at 7.6 µM; 360,000 compounds, 0.66% hits; AID 624169;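 active = activation above a run cutoff, the mean activation of all tested compounds plus 3 SD, cut at about 14% in these data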
# MOR ag counter: activates human mu opioid receptor in HTR2A counterscreen; shares compounds with m5-HT2A agonist; activation, % at 9.3 µM; U2OS OPRM1 beta-arrestin PathHunter, luminescence; DMSO 0%, DAMGO 9.3 µM 100%; 2,300 compounds, 5.3% hits;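 active = mean activation above the mean of DMSO-only wells plus 3 SD, cut at about 0.5% in these data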
# HTR2A ag conf: confirmation of mouse HTR2A serotonin receptor agonists; activation, % at 7.6 µM; CHO-K1 PathHunter beta-arrestin recruitment, luminescence; DMSO 0%, 30 µM serotonin 100%; shares compounds with m5-HT2A agonist; AID 624381; 2,300 compounds, 19% hits;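 active = mean activation across triplicates above the hit threshold derived in the original primary screen, cut at about 15% in these data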
# A number is an active result; n = inactive; x = no result given.
SMILES,TAAR1 ag,TAAR1 antag,M1 antag,M1 ag,M1 PAM,m5-HT2A agonist,MOR ag counter,HTR2A ag conf
Cn1nc(C2CC2)cc1NC(=O)C1(C)CCN1C(=O)CCc1ccccc1 (stereo unspecified),n,n,n,n,n,n,x,x
O=C(Cc1ccc(NC(=O)C2CCN(C(=O)c3ccccc3)CC2)cc1)Nc1ccc(C(=O)N2CCOCC2)cc1,n,n,n,n,n,n,x,x
COc1ccc(-c2nc3ncccc3o2)cc1NC(=O)c1cccs1,n,n,n,n,n,n,x,x
Cc1[nH]c(=O)[nH]c(=O)c1S(=O)(=O)N1CCCC(C(=O)N2CCC(Cc3ccccc3)CC2)C1 (stereo unspecified),n,n,n,n,n,19,n,n
COc1ccc(NC(=O)c2ccc(NC(=O)c3nc4nc(C)cc(C)n4n3)cc2)cc1,n,n,n,n,n,15,n,n
COc1ccc(CN2CCN(c3ncccn3)CC2)c(OC)c1,n,n,n,n,n,38.5,n,99.2
Cc1nnc(SCC(=O)NCCc2ccccc2)s1,n,n,n,n,n,n,x,x
COc1cc(CNCCc2ccccc2)cc(Cl)c1OCc1ccccc1,40,n,n,n,n,20,1.2,n
Cc1cc(C)c(S(=O)(=O)c2ccc(Cl)cc2)c(Cl)n1,n,n,n,n,n,n,x,x
COc1ccc(-n2nc(C(=O)NCC(=O)Nc3cccc(NC(C)=O)c3)c3ccccc3c2=O)cc1,n,n,n,n,n,n,x,x
CC(/C=N/n1c(-c2ccccc2)n[nH]c1=S)=C\c1ccco1,n,n,n,n,n,21.6,n,n
CC(Cc1c[nH]c2ccccc12)NC(=O)OCCCl (stereo unspecified),n,n,n,n,n,19.6,n,n
Cc1noc(C)c1-c1ccc(C(=O)NCc2cccc(Cl)c2)c2occc12,n,n,n,n,n,n,x,x
CCNC(=S)NNC(=O)c1cc(-c2ccc(OCC)cc2)nc2ccccc12,n,n,n,n,n,n,x,x
Cc1c(Cl)c([N+](=O)[O-])nn1CCCC(=O)NC1CCCCC1,n,n,n,n,n,n,x,x
Cc1cc(C)cc(CC(=O)N2CCC2(C)C(=O)NS(=O)(=O)c2ccc(C#N)cc2)c1 (stereo unspecified),n,n,n,n,n,16,n,n
Cc1ccc(SC[C@H](C)CN2CC[C@H](C(C)(C)C)CCC2=O)cc1,n,n,n,n,n,n,x,x
COc1cccc(-c2cc(CC3(O)CCN(CCCc4ccccc4)CC3)on2)c1,x,x,n,n,n,n,x,x
COc1cc(-c2nnc(-c3cc(OC)c(OC)c(OC)c3)o2)cc(OC)c1OC,n,n,n,n,n,17,n,n
Cc1ccc2c(c1)CCCN2S(=O)(=O)c1cccc(C(=O)Nc2ccccc2C(=O)O)c1,n,n,n,n,n,15,n,n
CCN(CC(=O)Nc1c(F)cccc1F)C(=O)CN1C(=O)NC2(CCCC2)C1=O,n,n,n,n,n,n,x,x
COCCCNC(=O)N1c2ccccc2Sc2ccccc21,n,n,n,n,n,n,x,x
Cc1ccc(C2=NN(CC(=O)O)C(=O)CC2)cc1,n,n,n,n,n,n,x,x
CCOC(=O)Cc1n[nH]c(=O)c2ccccc12,n,n,n,n,n,n,x,x
COC(=O)CC#C[C@H](C)[C@@H](NS(=O)(=O)c1ccc([N+](=O)[O-])cc1)C(C)(C)C,n,n,x,x,x,x,x,x
Cc1ccc(S(=O)(=O)NC(=O)NCc2ccccn2)cc1,n,n,n,n,n,14,n,n
